Published values of several laboratories.
Cell line: PC-3
Read-out: cell growth or viability

| Structure (SMILES) | test | setting | IC50 |
| --- | --- | --- | --- |
| Cc1cc(C)cc(COc2cc3c(cc2OCc2cc(C)cc(C)c2)[C@H]2C[C@](O)(Cc4cn(Cc5ccc(Cl)c(Cl)c5)nn4)C[C@H](C)N2CC3)c1 | MTT | – | 0.381 µM |
| c1ccc(CNCc2cc3c(-c4ccccc4)n[nH]c3c(Nc3ccccc3)n2)cc1 | MTS | 48 h | 3.9 µM |
| COc1ccnc(COc2ccc(NC(=O)Nc3ccc(Cl)c(C(F)(F)F)c3)cc2)c1OC | MTT | 72 h | > 100 µM |
| CCCCCCCCCc1ccc(C(=O)Nc2cc(C)ccc2C(=O)OC)cc1 | MTT | – | > 120 µM |
| CN(C)C/C=N/NC(=O)Nc1cc2c(Nc3ccc(F)c(Cl)c3)ncnc2cc1O[C@H]1CCOC1 | MTT | 72 h | 6.51 µM |
| Cc1cc(C)cc(COc2cc3c(cc2OCc2cc(C)cc(C)c2)[C@H]2C[C@](O)(Cc4cn(CC5CCCCC5)nn4)C[C@H](C)N2CC3)c1 | MTT | – | 0.384 µM |
| COc1ccnc(COc2ccc(NC(=O)Nc3ccc(F)cc3)cc2)c1OC | MTT | 72 h | 50.1 µM |
| COc1cc2ncnc(Nc3ccc(F)c(Cl)c3)c2cc1NC(=O)N/N=C/c1cccn1CCCN1CCCCC1 | MTT | 72 h | 1.06 µM |
| COc1cccc2c1C(=O)c1c(O)c3c(c(O)c1C2=O)C[C@@](O)(C(=O)CO)C[C@@H]3O[C@H]1C[C@H](N)[C@H](O)[C@H](C)O1 | MTS | 48 h | 0.68 µM |
| C=CS(=O)(=O)Nc1ccc(CCn2cc(C[C@@]3(O)C[C@@H]4c5cc(OCc6cc(C)cc(C)c6)c(OCc6cc(C)cc(C)c6)cc5CCN4[C@@H](C)C3)nn2)cc1 | MTT | – | 1.73 µM |
| [Cl-].[Cl-].[Cl-].[Fe+3] | resazurin | 72 h | 4800 µM |
| COc1cc2ncnc(Nc3ccc(F)c(Cl)c3)c2cc1NC(=O)N/N=C/c1cccn1CCCN(C)C | MTT | 72 h | 0.03 µM |
| Cc1cc(C)cc(COc2cc3c(cc2OCc2cc(C)cc(C)c2)[C@H]2C[C@](O)(Cc4cn(Cc5ccc(O)cc5)nn4)C[C@H](C)N2CC3)c1 | MTT | – | 0.79 µM |
| COCCCOc1ccnc(COc2ccc(NC(=O)Nc3cc(F)cc(F)c3)cc2)c1C | MTT | 72 h | > 100 µM |
| Cc1cc(C)cc(COc2cc3c(cc2OCc2cc(C)cc(C)c2)[C@H]2C[C@](O)(Cc4cn(CCc5ccc(N)cc5)nn4)C[C@H](C)N2CC3)c1 | MTT | – | 0.49 µM |
| CNC(=O)c1cc(Oc2ccc(NC(=O)Nc3ccc(Cl)c(C(F)(F)F)c3)cc2)ccn1 | MTT | 72 h | 3.6 µM |
| O=C(/C=C/c1ccc2c(=O)n(CC3CCCC3)cnc2c1)NO | SRB | 48 h | 2.49 µM |

| Structure (SMILES) | test | setting | IC50 |
| --- | --- | --- | --- |
| Cc1cc(C)cc(COc2cc3c(cc2OCc2cc(C)cc(C)c2)[C@H]2C[C@](O)(Cc4cn(Cc5cc(C(F)(F)F)cc(C(F)(F)F)c5)nn4)C[C@H](C)N2CC3)c1 | MTT | – | 0.406 µM |
| CN(C)CCn1cccc1/C=N/NC(=O)Nc1cc2c(Nc3ccc(F)c(Cl)c3)ncnc2cc1O[C@H]1CCOC1 | MTT | 72 h | 3.84 µM |
| Cc1cc(C)cc(COc2cc3c(cc2OCc2cc(C)cc(C)c2)[C@H]2C[C@](O)(Cc4cn(CC56CC7CC(CC(C7)C5)C6)nn4)C[C@H](C)N2CC3)c1 | MTT | – | 0.143 µM |
| COc1cccc2c1C(=O)c1c(O)c3c(c(O)c1C2=O)C[C@@](O)(C(=O)CO)C[C@@H]3O[C@H]1C[C@H](N)[C@H](O)[C@H](C)O1 | MTT | 48 h | 0.629 µg/mL |
| CCCCc1ccc2[nH]c(NC(=O)OC)nc2c1 | CCK-8 | 72 h | 0.15 µM |
| Cc1cc(C)cc(COc2cc3c(cc2OCc2cc(C)cc(C)c2)[C@H]2C[C@](O)(Cc4cn(Cc5ccc6ccccc6c5)nn4)C[C@H](C)N2CC3)c1 | MTT | – | 0.264 µM |
| COc1ccc(NC(=O)Nc2ccc(OCc3nccc(OCC(F)(F)F)c3C)cc2)cc1 | MTT | 72 h | 89.1 µM |
| O=C(N/N=C/c1cccn1CCN1CCOCC1)Nc1cc2c(Nc3ccc(F)c(Cl)c3)ncnc2cc1O[C@H]1CCOC1 | MTT | 72 h | 4.27 µM |
| Cc1c(OCC(F)(F)F)ccnc1COc1ccc(NC(=O)Nc2ccc(Cl)cc2)cc1 | MTT | 72 h | > 100 µM |
| COc1cc2ncnc(Nc3ccc(F)c(Cl)c3)c2cc1NC(=O)N/N=C/CN1CCOCC1 | MTT | 72 h | 3.3 µM |
| C[C@H]1[C@@H](O)O[C@@H]2O[C@@]3(C)CC[C@H]4[C@H](C)CC[C@@H]1[C@@]24OO3 | CCK-8 | 48 h | > 50 µM |
| CCN(CC)CCn1cccc1/C=N/NC(=O)Nc1cc2c(Nc3ccc(F)c(Cl)c3)ncnc2cc1OC | MTT | 72 h | 1.05 µM |
| COCCCOc1ccnc(COc2ccc(NC(=O)Nc3ccc(F)cc3)cc2)c1C | MTT | 72 h | > 100 µM |
| COc1cc(Nc2nc(CNCc3ccccc3)cc3c(-c4ccccc4)n[nH]c23)cc(OC)c1OC | MTS | 48 h | 4.3 µM |
| COCCCOc1ccnc(COc2ccc(NC(=O)Nc3ccc(Cl)c(C(F)(F)F)c3)cc2)c1C | MTT | 72 h | > 100 µM |
| CCN(CC)C/C=N/NC(=O)Nc1cc2c(Nc3ccc(F)c(Cl)c3)ncnc2cc1OC | MTT | 72 h | 4.4 µM |
| CC(C)c1cc(-c2n[nH]c(=O)n2-c2ccc3c(ccn3C)c2)c(O)cc1O | imaging | 24 h | 0.138 µM |
